We go through 3 compounds from ChEMBL document CHEMBL3352265, “Potentially bioactive organotin(IV) compounds: synthesis, characterization, in vitro bioactivities and interaction with SS-DNA” (Eur J Med Chem, 2014).

≈ marks a conversion by molar mass, not a printed value. Calls of active or inactive are those of the source. The rule behind the calls is not given here.

One experiment concerns Leishmania major. The experiment in a line: Antileishmanial activity against Leishmania major kwh 23 after 72 hrs using neobar counting by microscopy. The experiment is classed as functional, organism-based. The conditions noted are these: kwh 23, 72 h. In a few lines:
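Leishmania major promastigotes grown 7 days at 24 °C in medium 199 with 10% FBS. Samples as 10,000 ppm DMSO stocks, added to reach 200 ppm in the first row and serially diluted in 96-well plates, DMSO kept <5%. DMSO negative and amphotericin B positive controls. Incubated 72 h at 24 °C. Mortality counted in a counting chamber by light microscopy. Run 3 times. IC50 is the concentration giving 50% parasite reduction.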

In experiment [1] the test system is Aspergillus niger. Nature of the experiment: Antifungal activity against Aspergillus niger FCBP 0198 after 7 days by disc diffusion method. Format: functional, organism-based. The method in brief:
(§1)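 Disc diffusion on SDA. Fungi cultured at 28 °C for 24 h. 4 mm discs received compound at 40 mg/mL stock in DMSO. DMSO served as negative control, terbinafine as positive control. Plates incubated at 28 °C for 7 days. Growth diameter (mm) measured and inhibition calculated against the negative control. MIC taken as the lowest concentration with no growth.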

Experiment [2] has as its system Agrobacterium tumefaciens. The experiment in a line: Antitumor activity against Agrobacterium tumefaciens -induced tumor at 100 ug/ml after 21 days by potato disc bioassay technique. Format: functional. The method in brief: (§2)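 Potato disc assay with 48 h culture of A. tumefaciens At-10. Inoculum contained compound at […]. Red-skinned potatoes sterilized in 0.1% HgCl2; 8 mm × 4 mm discs placed ten per 1.5% agar plate, […] each. Incubated at 28 °C in the dark for 21 days, in triplicate. Discs stained with Lugol's and tumors counted. Percent inhibition calculated against the negative control.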

The test system of experiment [3] is Staphylococcus aureus. Nature of the experiment: Antibacterial activity against Staphylococcus aureus ATCC 6538 after 18 hrs by microdilution method. The experiment is classed as functional. In a few lines: (§3)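 Broth microdilution. Twofold dilutions in culture broth at […]. Each well inoculated with bacterial suspension (10^8 CFU/mL, about 10^5 CFU/well). Sterility control and growth control (broth plus DMSO) included. Incubated at 36 °C for 18 h, in triplicate. MIC taken as the lowest concentration inhibiting growth, given in micrograms per mL.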

The test system of experiment [4] is Salmonella typhimurium. The experiment in a line: Antibacterial activity against Salmonella typhimurium ATCC 14028 after 18 hrs by microdilution method. Format: functional. The conditions noted are these: Salmonella enterica subsp. enterica serovar Typhimurium. In a few lines:
as §3

Experiment [5] concerns Escherichia coli. The experiment in a line: Induction of Escherichia coli pBR322 DNA damage assessed as open circular form at 100 ug/ml after 60 mins by gel electrophoresis.
The test system of experiment [6] is Agrobacterium tumefaciens. Nature of the experiment: Antitumor activity against Agrobacterium tumefaciens -induced tumor at 10 ug/ml after 21 days by potato disc bioassay technique. Format: functional. The method in brief:
as §2

Experiment [7] deals with Bacillus spizizenii. Nature of the experiment: Antibacterial activity against Bacillus subtilis ATCC 6633 after 18 hrs by microdilution method. Format: functional. The method in brief: as §3
Experiment [8] deals with Klebsiella aerogenes. The experiment in a line: Antibacterial activity against Enterobacter aerogenes ATCC 13048 at 40 mg/mL after 24 hrs by disc diffusion method. Format: functional. In a few lines: (§4)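 Disc diffusion. Strains grown in nutrient broth at 37 °C for 24 h. 1% culture (about 10^6 CFU/mL) mixed into nutrient agar at 45 °C and poured. 4 mm paper discs received compound at 40 mg/mL stock in DMSO; final concentrations tested were […]. DMSO served as negative control, roxithromycin and cefixime as positive controls. Triplicate plates incubated at 37 °C for 24 h. Complete-inhibition zone diameter (mm) recorded as the mean of 3.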

Experiment [9] concerns Staphylococcus aureus. Nature of the experiment: Antibacterial activity against Staphylococcus aureus ATCC 6538 at 40 mg/mL after 24 hrs by disc diffusion method. The experiment is classed as functional. The method in brief:
as §4

Experiment [10] concerns Agrobacterium tumefaciens. The experiment in a line: Antitumor activity against Agrobacterium tumefaciens -induced tumor at 1000 ug/ml after 21 days by potato disc bioassay technique. The experiment is classed as functional. The method in brief:
as §2

Experiment [11] relates to Escherichia coli. Nature of the experiment: Induction of Escherichia coli pBR322 DNA damage assessed as open circular form at 1 ug/ml after 60 mins by gel electrophoresis.
The test system of experiment [12] is Mucor. The experiment in a line: Antifungal activity against Mucor FCBP 0400 at 40 mg/mL after 7 days by disc diffusion method. Format: functional. The method in brief:
as §1

In a further experiment the test system is Artemia salina. The experiment in a line: Cytotoxicity in brine shrimp assessed as mortality after 24 hrs. The experiment is classed as functional.
In experiment [13] the test system is Bordetella bronchiseptica. The experiment in a line: Antibacterial activity against Bordetella bronchiseptica ATCC 4617 after 18 hrs by microdilution method. The experiment is classed as functional. The method in brief: as §3
For experiment [14], the system named is Escherichia coli. Nature of the experiment: Induction of Escherichia coli pBR322 DNA damage assessed as open circular form at 1000 ug/ml after 60 mins by gel electrophoresis.
For experiment [15], the system named is Mucor. Nature of the experiment: Antifungal activity against Mucor FCBP 0400 at 40 mg/mL by disc diffusion method. The experiment is classed as functional, organism-based. The method in brief: as §1
In experiment [16] the test system is Escherichia coli. The experiment in a line: Induction of Escherichia coli pBR322 DNA damage assessed as open circular form at 10 ug/ml after 60 mins by gel electrophoresis.
For experiment [17], the system named is Escherichia coli. The experiment in a line: Antibacterial activity against Escherichia coli ATCC 15224 at 40 mg/mL after 24 hrs by disc diffusion method. The experiment is classed as functional. The method in brief:
as §4

For experiment [18], the system named is Escherichia coli. The experiment in a line: Antibacterial activity against Escherichia coli ATCC 15224 after 18 hrs by microdilution method. Format: functional. The method in brief: as §3
Experiment [19] relates to Bordetella bronchiseptica. Nature of the experiment: Antibacterial activity against Bordetella bronchiseptica ATCC 4617 at 40 mg/mL after 24 hrs by disc diffusion method. Format: functional. The method in brief: as §4
Experiment [20] relates to Bacillus spizizenii. Nature of the experiment: Antibacterial activity against Bacillus subtilis ATCC 6633 at 40 mg/mL after 24 hrs by disc diffusion method. The experiment is classed as functional. In a few lines:
as §4

Experiment [21] concerns Aspergillus flavus. The experiment in a line: Antifungal activity against Aspergillus flavus FCBP 0064 after 7 days by disc diffusion method. The experiment is classed as functional, organism-based. In a few lines:
as §1

The subject of experiment [22] is Aspergillus niger. Nature of the experiment: Antifungal activity against Aspergillus niger FCBP 0198 at 40 mg/mL after 7 days by disc diffusion method. The experiment is classed as functional. The method in brief:
as §1

Experiment [23] deals with Salmonella typhimurium. Nature of the experiment: Antibacterial activity against Salmonella typhimurium ATCC 14028 at 40 mg/mL after 24 hrs by disc diffusion method. Format: functional. The conditions noted are these: Salmonella enterica subsp. enterica serovar Typhimurium. In a few lines:
as §4

Experiment [24] deals with Aspergillus flavus. Nature of the experiment: Antifungal activity against Aspergillus flavus FCBP 0064 at 40 mg/mL after 7 days by disc diffusion method. Format: functional. The method in brief: as §1
The test system of experiment [25] is Aspergillus fumigatus. The experiment in a line: Antifungal activity against Aspergillus fumigatus FCBP 66 after 7 days by disc diffusion method. The experiment is classed as functional, organism-based. In a few lines:
as §1

Experiment [26] has as its system Klebsiella aerogenes. Nature of the experiment: Antibacterial activity against Enterobacter aerogenes ATCC 13048 after 18 hrs by microdilution method. The experiment is classed as functional, organism-based. In a few lines: as §3
Experiment [27] deals with Aspergillus fumigatus. Nature of the experiment: Antifungal activity against Aspergillus fumigatus FCBP 66 at 40 mg/mL after 7 days by disc diffusion method. The experiment is classed as functional. In a few lines: as §1

Turning to `C[C@@H]1[C@H](O)[C@@H](C)/C=C/C=C/C=C/C=C/C=C/C=C/C=C/[C@H](O[C@@H]2O[C@H](C)[C@@H](O)[C@H](N)[C@@H]2O)C[C@@H]2O[C@](O)(C[C@@H](O)C[C@@H](O)[C@H](O)CC[C@@H](O)C[C@@H](O)CC(=O)O[C@H]1C)C[C@H](O)[C@H]2C(=O)O` [AMPHOTERICIN B], it took 0.56 µg/mL (≈ 0.606 µM) to reach half-maximal inhibition with Leishmania major (IC50).
Consider “N-[(2-methoxyphenyl)]-4-oxo-4-[(trimethylstannyl)oxy]butanamide”, for which the MIC amounted to 12.5 µg/mL against Aspergillus niger [1]; 50 µg/mL against Staphylococcus aureus [3]; 25 µg/mL against Salmonella typhimurium [4]; 25 µg/mL against Bacillus spizizenii [7]; 12.5 µg/mL in experiment [13]; 50 µg/mL in the experiment with Mucor [15]. Moreover, the MIC against Escherichia coli [18] is 25 µg/mL; in the experiment with Aspergillus flavus [21], 50 µg/mL; against Aspergillus fumigatus [25], 50 µg/mL; in the experiment with Klebsiella aerogenes [26], 50 µg/mL. The values for the Activity in experiment [2], in [6] and in experiment [10] were 54.8%, 30.2% and 69.9%, respectively. The outcome in the experiment on Escherichia coli [5], in the experiment on Escherichia coli [11], with Escherichia coli [14] and in the experiment on Escherichia coli [16] was Active. The inhibition zone (IZ) amounted to 20 mm in the experiment on Klebsiella aerogenes [8]; 25 mm with Staphylococcus aureus [9]; 24 mm in the experiment with Mucor [12]; 26 mm in the experiment on Escherichia coli [17]; 26 mm in [19]; 27 mm with Bacillus spizizenii [20]. Besides, the inhibition zone (IZ) in the experiment on Aspergillus niger [22] was found to be 28 mm; in the experiment with Salmonella typhimurium [23] it was 23 mm; with Aspergillus flavus [24], 28 mm; in the experiment on Aspergillus fumigatus [27], 22 mm. In the experiment on Artemia salina, the LD50 was determined as 1.09 µg/mL.
Take “Di-tert-butylstannanediyl bis[4-(2-methoxyphenylamino)-4-oxobutanoate]”: the MIC was found to be 100 µg/mL against Aspergillus niger [1]; 12.5 µg/mL against Staphylococcus aureus [3]; 6.25 µg/mL against Salmonella typhimurium [4]; 12.5 µg/mL against Bacillus spizizenii [7]; 12.5 µg/mL in experiment [13]; 100 µg/mL in the experiment with Mucor [15]. The MIC against Escherichia coli [18] came out at 12.5 µg/mL; in the experiment with Aspergillus flavus [21], 100 µg/mL; with Aspergillus fumigatus [25] it was 100 µg/mL; with Klebsiella aerogenes [26], 6.25 µg/mL. Also, the figures for the Activity in experiment [2], in experiment [6] and in experiment [10] were 71.5%, 53.4% and 92.4%, respectively. The outcome with Escherichia coli [5], in the experiment on Escherichia coli [11], in the experiment with Escherichia coli [14] and in the experiment on Escherichia coli [16] was Active. Besides, the inhibition zone (IZ) came to 40 mm with Klebsiella aerogenes [8]; 17 mm with Staphylococcus aureus [9]; 14 mm in the experiment with Mucor [12]; 24 mm in the experiment on Escherichia coli [17]; 30 mm in [19]; 40 mm in the experiment on Bacillus spizizenii [20]. In addition, the inhibition zone (IZ) with Aspergillus niger [22] amounted to 24 mm; in the experiment with Salmonella typhimurium [23], 26 mm; with Aspergillus flavus [24], 20 mm; in the experiment on Aspergillus fumigatus [27], 18 mm. Also, in the experiment with Artemia salina, the LD50 came to 3.11 µg/mL.
